Converted amounts (≈) assume the structure as drawn. Starred links: 1 amine or outer side, 2 acyl side, 3 side chain; linkers in the order of their positions; H or OH if unused. Positions of bridges follow the written chain, without caps; N, C: chain ends. Non-standard residues stand in square brackets, D forms with d. Residues, ends and D or L forms follow the SMILES beside them. *: point of attachment. pTerphenylCO(4''-OnC5H11) = CCCCCOc1ccc(-c2ccc(-c3ccc(C(=O)*)cc3)cc2)cc1; Orn(4R-OH,5R-OH) = O=C([C@H](C[C@@H](O)[C@@H](O)N[*:3])N[*:1])[*:2]; hTyr(3S-OH,4S-OH) = N[C@H](C(=O)O)[C@H](O)[C@@H](O)c1ccc(O)cc1; Pro(3S-OH,4S-Me) = C[C@H]1CN[C@H](C(=O)O)[C@H]1O; Hyp = O=C(O)[C@@H]1C[C@@H](O)CN1
Tests used:
Format in all cases: functional
[1] = system: Fonsecaea; assay: Antimicrobial activity against Fonsecaea isolates after 72 hrs by CLSI M38-A2 protocol method
Summary of the method: (§1)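 Broth microdilution per CLSI M38-A2. Isolates grown on potato dextrose agar at 35°C for up to 7 days. Inocula were scraped into saline with 0.05% Tween 40, settled 3 to 5 min, and adjusted at 530 nm to 68 to 71% transmission (1.5 × 104 to 4 × 10^4 CFU/ml). Incubated 72 h at 35°C and read visually against drug-free control: MIC at 100% or ≥50% inhibition depending on drug, MEC microscopically by compact hyphae.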

[2] = system: Fonsecaea; assay: Antimicrobial activity against Fonsecaea nubica isolates after 72 hrs by CLSI M38-A2 protocol method; summary of the method: as §1
[3] = system: Fonsecaea monophora; assay: Antimicrobial activity against Fonsecaea monophora isolates after 72 hrs by CLSI M38-A2 protocol method; summary of the method: as §1
[4] = system: Fonsecaea pedrosoi; assay: Antimicrobial activity against Fonsecaea pedrosoi isolates after 72 hrs by CLSI M38-A2 protocol method; summary of the method: as §1

Compound	MIC50 [1] [µg/mL]	MIC90 [1] [µg/mL]	MIC50 [2] [µg/mL]	MIC90 [2] [µg/mL]	MIC50 [3] [µg/mL]	MIC90 [3] [µg/mL]	MIC50 [4] [µg/mL]	MIC90 [4] [µg/mL]	MIC [2] [µg/mL]
CCC(C)n1ncn(-c2ccc(N3CCN(c4ccc(OCC5COC(Cn6cncn6)(c6ccc(Cl)cc6Cl)O5)cc4)CC3)cc2)c1=O (configuration not stated) [ITRACONAZOLE]	0.063 (≈ 0.0893 µM)	0.125 (≈ 0.177 µM)	0.125 (≈ 0.177 µM)	0.25 (≈ 0.354 µM)	0.063 (≈ 0.0893 µM)	0.125 (≈ 0.177 µM)	0.063 (≈ 0.0893 µM)	0.125 (≈ 0.177 µM)	
CC[C@@H]([C@H](C)O)n1ncn(-c2ccc(N3CCN(c4ccc(OC[C@@H]5CO[C@@](Cn6cncn6)(c6ccc(F)cc6F)C5)cc4)CC3)cc2)c1=O [POSACONAZOLE]	0.031 (≈ 0.0442 µM)	0.063 (≈ 0.0899 µM)	0.031 (≈ 0.0442 µM)	0.063 (≈ 0.0899 µM)	0.031 (≈ 0.0442 µM)	0.063 (≈ 0.0899 µM)	0.063 (≈ 0.0899 µM)	0.063 (≈ 0.0899 µM)	0.031 (≈ 0.0442 µM)
C[C@@H](c1ncncc1F)[C@](O)(Cn1cncn1)c1ccc(F)cc1F [VORICONAZOLE]	0.25 (≈ 0.716 µM)	0.5 (≈ 1.43 µM)	0.25 (≈ 0.716 µM)	0.5 (≈ 1.43 µM)	0.063 (≈ 0.18 µM)	0.125 (≈ 0.358 µM)	0.5 (≈ 1.43 µM)	0.5 (≈ 1.43 µM)	0.25 (≈ 0.716 µM)
C[C@@H](c1nc(-c2ccc(C#N)cc2)cs1)[C@](O)(Cn1cncn1)c1cc(F)ccc1F [ISAVUCONAZOLE]	0.25 (≈ 0.571 µM)	0.25 (≈ 0.571 µM)	0.125 (≈ 0.286 µM)	0.5 (≈ 1.14 µM)	0.125 (≈ 0.286 µM)	0.25 (≈ 0.571 µM)	0.25 (≈ 0.571 µM)	0.25 (≈ 0.571 µM)	
CC[C@H](C)C[C@H](C)CCCCCCCCC(=O)N[C@H]1C[C@@H](O)[C@@H](NCCN)NC(=O)[C@@H]2[C@@H](O)CCN2C(=O)[C@H]([C@H](O)CCN)NC(=O)[C@H]([C@H](O)[C@@H](O)c2ccc(O)cc2)NC(=O)[C@@H]2C[C@@H](O)CN2C(=O)[C@H]([C@@H](C)O)NC1=O [CASPOFUNGIN]	2 (≈ 1.83 µM)	2 (≈ 1.83 µM)	2 (≈ 1.83 µM)	4 (≈ 3.66 µM)	2 (≈ 1.83 µM)	2 (≈ 1.83 µM)	4 (≈ 3.66 µM)	4 (≈ 3.66 µM)	2 (≈ 1.83 µM)
OC(Cn1cncn1)(Cn1cncn1)c1ccc(F)cc1F [FLUCONAZOLE]	16 (≈ 52.2 µM)	32 (≈ 104 µM)	16 (≈ 52.2 µM)	32 (≈ 104 µM)	16 (≈ 52.2 µM)	32 (≈ 104 µM)	32 (≈ 104 µM)	32 (≈ 104 µM)	16 (≈ 52.2 µM)
C[C@@H]1[C@H](O)[C@@H](C)/C=C/C=C/C=C/C=C/C=C/C=C/C=C/[C@H](O[C@@H]2O[C@H](C)[C@@H](O)[C@H](N)[C@@H]2O)C[C@@H]2O[C@](O)(C[C@@H](O)C[C@@H](O)[C@H](O)CC[C@@H](O)C[C@@H](O)CC(=O)O[C@H]1C)C[C@H](O)[C@H]2C(=O)O [AMPHOTERICIN B]	1 (≈ 1.08 µM)	2 (≈ 2.16 µM)	1 (≈ 1.08 µM)	2 (≈ 2.16 µM)	1 (≈ 1.08 µM)	2 (≈ 2.16 µM)	1 (≈ 1.08 µM)	2 (≈ 2.16 µM)	
CCCCCOc1ccc(-c2ccc(-c3ccc(C(=O)N[C@H]4C[C@@H](O)[C@@H](O)NC(=O)[C@@H]5[C@@H](O)[C@@H](C)CN5C(=O)[C@H]([C@@H](C)O)NC(=O)[C@H]([C@H](O)[C@@H](O)c5ccc(O)cc5)NC(=O)[C@@H]5C[C@@H](O)CN5C(=O)[C@H]([C@@H](C)O)NC4=O)cc3)cc2)cc1 [ANIDULAFUNGIN] ({pTerphenylCO(4''-OnC5H11)}-[Orn(4R-OH,5R-OH)]T[Hyp][hTyr(3S-OH,4S-OH)]T[Pro(3S-OH,4S-Me)]; lactam 1-C)			2 (≈ 1.75 µM)	8 (≈ 7.02 µM)	4 (≈ 3.51 µM)	8 (≈ 7.02 µM)	8 (≈ 7.02 µM)	8 (≈ 7.02 µM)	2 (≈ 1.75 µM)
